# Assays:
# [1] = Apparent permeability from basolateral to apical side of human Caco2 cells up to 120 mins by HPLC analysis; type: ADME, cell-based; conditions: Caco-2
# Method in brief: (§1)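 Caco-2 monolayers on polycarbonate transwell filters, TEER about 700 Ω cm², rechecked after each test. Compounds in HBSS at final 4 mM on the donor side, 37 °C. Receiver side sampled at 30, 60, 90 and 120 min and measured by HPLC. Papp = dQ/dt·1/(A·C0), area 1 cm²; n = 4.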
# CCRF S-180 [2] = test: Antitumor activity against mouse S180 cells xenografted in ICR mouse assessed as tumor growth inhibition at 100 umol/kg/day, ip qd for 7 days measured 24 hrs after last dose relative to control; type: functional; conditions: CCRF S-180, ip
# Method in brief: (§2)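 Male ICR mice, 10–12 weeks old. S180 cells from serially passaged ascites; 1×10^7 viable cells in 0.2 ml saline injected subcutaneously at right oxter. Dosing began 24 h later, 10 per group. Daily i.p. dose of 100 µmol/kg in 0.2 ml saline for 7 days; saline and i.p. cytarabine as controls. Tumors excised and weighed 24 h after last dose; inhibition calculated versus saline group.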
# HeLa = test: Antiproliferative activity against human HeLa cells after 48 hrs by MTT assay; type: functional, cell-based
# Method in brief: (§3)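 MTT assay in 96-well cultures; HL-60 or HeLa cells at 1×10^4/ml in RPMI-1640 with 10% FCS, penicillin and streptomycin, 37 °C, 5% CO2. After 24 h, medium renewed with compound (final 1 mM to 1 nM) for 48 h, then renewed again for 4 h. Residue dissolved in DMSO, absorbance read; inhibition = (C−T)/C, IC50 computed.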
# HL-60 = test: Antiproliferative activity against human HL60 cells after 48 hrs by MTT assay; type: functional, cell-based; conditions: HL-60, 48 h; method in brief: as §3
# [3] = Apparent permeability from apical to basolateral side of human Caco2 cells up to 120 mins by HPLC analysis; type: ADME, cell-based; conditions: Caco-2; method in brief: as §1
# CCRF S-180 [4] = test: Antitumor activity against mouse S180 cells xenografted in ICR mouse assessed as decrease of tumor weight at 100 umol/kg, po qd for 7 days measured 24 hrs after last dose; type: functional
# Method in brief: (§4)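 S180 solid tumors started as 1×10^7 ascites-derived cells s.c. in male ICR mice, 10–12 weeks old. From 24 h, oral doses of 1, 10 or 100 µmol/kg/day in 0.2 ml saline for 7 days; oral saline negative control, i.p. cytarabine 100 µmol/kg positive control. Tumors weighed 24 h after last dose; n = 12 per table footnote.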
# CCRF S-180 [5] = test: Antitumor activity against mouse S180 cells xenografted in ICR mouse assessed as decrease of tumor weight at 1 umol/kg, po qd for 7 days measured 24 hrs after last dose; type: functional; method in brief: as §4
# CCRF S-180 [6] = test: Antitumor activity against mouse S180 cells xenografted in ICR mouse assessed as decrease of tumor weight at 10 umol/kg, po qd for 7 days measured 24 hrs after last dose; type: functional; method in brief: as §4
# [7] = Acute toxicity in po dosed ICR mouse assessed as changes in organs after 7 days by necropsy analysis; type: organism-based; conditions: in vivo
# Method in brief: (§5)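 Healthy mice were given the compound orally at 15, 90 and 540 mg/kg and observed for 7 days for neurotoxic signs (tremor, twitch, jumping, tetanus, supination) and for deaths. Organs were examined by necropsy on day 7.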
# Mus musculus [8] = test: Acute toxicity in ICR mouse assessed as changes in organs at 15 to 540 mg/kg, po after 7 days by necropsy analysis; type: organism-based; design: dose 15-540 mg/kg, route oral; conditions: in vivo, 168 h; method in brief: as §5
# Mus musculus [9] = test: Neurotoxicity in ICR mouse assessed as neurotoxic behavior at 15 to 540 mg/kg, po after 7 days; type: toxicity, organism-based; design: dose 15-540 mg/kg, route oral; conditions: in vivo, 168 h; method in brief: as §5
# [10] = Acute toxicity in ICR mouse assessed as mouse survival at 540 mg/kg, po; type: organism-based; design: dose 540 mg/kg, route oral; conditions: in vivo, read-out: Activity; method in brief: as §5
# CCRF S-180 [11] = test: Antitumor activity against mouse S180 cells xenografted in ICR mouse assessed as decrease of tumor weight at 100 umol/kg, ip qd for 7 days measured 24 hrs after last dose; type: functional; method in brief: as §2
SMILES,IC50 (HeLa) [µM],IC50 (HL-60) [µM],inhibition in vivo at 100 µmol/kg (CCRF S-180 [2]) [%],also measured
O=C(O)c1cc2ccccc2cn1,1.32,0.949,11.5,Papp B→A at 2 h [1]: 9.28 ×10⁻⁶ cm/s; Papp A→B at 2 h [3]: 9.47 ×10⁻⁶ cm/s
CC[C@@H](C)[C@H](NC(=O)c1cc2ccccc2cn1)C(=O)OCc1ccccc1,0.185,0.0963,20.9,–
O=C(N[C@@H](Cc1c[nH]c2ccccc12)C(=O)OCc1ccccc1)c1cc2ccccc2cn1,0.396,0.0661,36.9,–
O=C(N[C@@H](Cc1ccc(O)cc1)C(=O)OCc1ccccc1)c1cc2ccccc2cn1,0.508,0.0999,28,–
O=C(OCc1ccccc1)[C@@H]1CCCN1C(=O)c1cc2ccccc2cn1,0.0877,0.0534,44.5,Activity (CCRF S-180 [4]): 1.021 g; Activity (CCRF S-180 [5]): 1.661 g; Activity (CCRF S-180 [6]): 1.243 g
O=C(N[C@@H](Cc1c[nH]cn1)C(=O)OCc1ccccc1)c1cc2ccccc2cn1,0.263,0.0876,24.3,–
O=C(C[C@H](NC(=O)c1cc2ccccc2cn1)C(=O)OCc1ccccc1)OCc1ccccc1,0.411,0.074,37.5,–
O=C(CC[C@H](NC(=O)c1cc2ccccc2cn1)C(=O)OCc1ccccc1)OCc1ccccc1,0.214,0.0836,25.2,–
O=C(N[C@@H](Cc1ccccc1)C(=O)OCc1ccccc1)c1cc2ccccc2cn1,0.151,0.0918,30.1,–
C[C@H](O)[C@H](NC(=O)c1cc2ccccc2cn1)C(=O)OCc1ccccc1,0.0987,0.0622,54.4,Papp B→A at 2 h [1]: 7.05 ×10⁻⁶ cm/s; Activity (CCRF S-180 [4]): 0.802 g; LD50 at 168 h [7]: > 540 mg/kg; Activity (CCRF S-180 [5]): 1.315 g; Activity (Mus musculus [8]): Non-toxic; Activity (CCRF S-180 [6]): 1.184 g; Papp A→B at 2 h [3]: 18.6 ×10⁻⁶ cm/s; Activity (Mus musculus [9]): Non-toxic; survival [10]: 100%
O=C(CNC(=O)c1cc2ccccc2cn1)OCc1ccccc1,0.195,0.0574,16.1,–
CC(C)C[C@H](NC(=O)c1cc2ccccc2cn1)C(=O)OCc1ccccc1,0.111,0.0728,47.1,Papp B→A at 2 h [1]: 7.12 ×10⁻⁶ cm/s; Activity (CCRF S-180 [4]): 0.938 g; LD50 at 168 h [7]: > 540 mg/kg; Activity (CCRF S-180 [5]): 1.298 g; Activity (Mus musculus [8]): Non-toxic; Activity (CCRF S-180 [6]): 1.011 g; Papp A→B at 2 h [3]: 17.2 ×10⁻⁶ cm/s; Activity (Mus musculus [9]): Non-toxic; survival [10]: 100%
Nc1ccn([C@@H]2O[C@H](CO)[C@@H](O)[C@@H]2O)c(=O)n1 [CYTARABINE],–,–,54.8,Activity (CCRF S-180 [11]): 0.814 g

# Second part, led by results:
IC50 (HeLa) [µM],IC50 (HL-60) [µM],SMILES,inhibition in vivo at 100 µmol/kg (CCRF S-180 [2]) [%],also measured
0.154,0.0848,C[C@H](NC(=O)c1cc2ccccc2cn1)C(=O)OCc1ccccc1,40.6,–
0.118,0.0789,CC(C)[C@H](NC(=O)c1cc2ccccc2cn1)C(=O)OCc1ccccc1,29.7,–
0.135,0.0704,O=C(N[C@@H](CO)C(=O)OCc1ccccc1)c1cc2ccccc2cn1,40.4,–
0.181,0.0445,NC(=O)CC[C@H](NC(=O)c1cc2ccccc2cn1)C(=O)OCc1ccccc1,11.9,–
0.196,0.0682,NCCCC[C@H](NC(=O)c1cc2ccccc2cn1)C(=O)OCc1ccccc1,17.1,–
0.309,0.0449,CSCC[C@H](NC(=O)c1cc2ccccc2cn1)C(=O)OCc1ccccc1,39.6,–
0.216,0.0869,NC(=O)C[C@H](NC(=O)c1cc2ccccc2cn1)C(=O)OCc1ccccc1,36.7,–

# Reference: ChEMBL document CHEMBL1770136, “A class of novel N-isoquinoline-3-carbonyl-L-amino acid benzylesters: synthesis, anti-tumor evaluation and 3D QSAR analysis” (Eur J Med Chem, 2011)
